In ChEMBL document CHEMBL1135814, “Aldisine alkaloids from the Philippine sponge Stylissa massa are potent inhibitors of mitogen-activated protein kinase kinase-1 (MEK-1)” (J Med Chem, 2002):

Test system: Caco-2
Assay: Inhibition of human adenocarcinoma cell line Caco-2 proliferation
Format: functional, cell-based
Summary of the method: (§1)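 Cells grown in RPMI 1640 with 10% fetal bovine serum, L-glutamine and penicillin/streptomycin. Compounds from 100% DMSO stocks were diluted in complete medium and applied at varying concentrations. Growth inhibition was read by sulforhodamine B staining, reported as IC50.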

SMILES	IC50
NC1=N/C(=C2/CCNC(=O)c3[nH]ccc32)C(=O)N1 [DEBROMOHYMENIALDISINE]	> 10000 nM
NC1=N/C(=C2\CCNC(=O)c3[nH]c(Br)cc32)C(=O)N1	> 3870 nM
NC(=O)c1cc(Br)c(Br)[nH]1	> 10000 nM
O=C1CCNC(=O)c2[nH]ccc21 [ALDISIN]	> 10000 nM
CSCC[C@H](NC(=O)c1ccc(NC[C@@H](N)CS)cc1-c1ccccc1)C(=O)O	> 10000 nM
O=C1CCNC(=O)c2[nH]c(Br)cc21	> 10000 nM
Nc1ncc(/C=C/CNC(=O)c2cc(Br)c(Br)[nH]2)[nH]1 [OROIDIN]	> 10000 nM
Nc1nc(C2CCNC(=O)c3[nH]c(Br)c(Br)c32)c[nH]1 (stereo not drawn)	> 10000 nM
NC1=NC(=O)/C(=C2\CCNC(=O)c3[nH]c(Br)cc32)N1 [HYMENIALDISINE]	> 7800 nM

Test system: LoVo
Assay: Inhibition of human adenocarcinoma cell line LoVo proliferation
Format: functional, cell-based
Summary of the method: as §1

SMILES	IC50
NC1=N/C(=C2/CCNC(=O)c3[nH]ccc32)C(=O)N1 [DEBROMOHYMENIALDISINE]	> 10000 nM
NC1=N/C(=C2\CCNC(=O)c3[nH]c(Br)cc32)C(=O)N1	586 nM
NC(=O)c1cc(Br)c(Br)[nH]1	> 10000 nM
O=C1CCNC(=O)c2[nH]ccc21 [ALDISIN]	> 10000 nM
CSCC[C@H](NC(=O)c1ccc(NC[C@@H](N)CS)cc1-c1ccccc1)C(=O)O	50 nM
O=C1CCNC(=O)c2[nH]c(Br)cc21	> 10000 nM
Nc1ncc(/C=C/CNC(=O)c2cc(Br)c(Br)[nH]2)[nH]1 [OROIDIN]	> 10000 nM
Nc1nc(C2CCNC(=O)c3[nH]c(Br)c(Br)c32)c[nH]1 (stereo not drawn)	> 10000 nM
NC1=NC(=O)/C(=C2\CCNC(=O)c3[nH]c(Br)cc32)N1 [HYMENIALDISINE]	710 nM

Molecular target: Dual specificity mitogen-activated protein kinase kinase 1 (Homo sapiens, UniProt Q02750)
Assay: Inhibition of MEK1 phosphorylation by activated human recombinant Raf

Dual specificity mitogen-activated protein kinase kinase 1, sequence (Q02750 whole entry): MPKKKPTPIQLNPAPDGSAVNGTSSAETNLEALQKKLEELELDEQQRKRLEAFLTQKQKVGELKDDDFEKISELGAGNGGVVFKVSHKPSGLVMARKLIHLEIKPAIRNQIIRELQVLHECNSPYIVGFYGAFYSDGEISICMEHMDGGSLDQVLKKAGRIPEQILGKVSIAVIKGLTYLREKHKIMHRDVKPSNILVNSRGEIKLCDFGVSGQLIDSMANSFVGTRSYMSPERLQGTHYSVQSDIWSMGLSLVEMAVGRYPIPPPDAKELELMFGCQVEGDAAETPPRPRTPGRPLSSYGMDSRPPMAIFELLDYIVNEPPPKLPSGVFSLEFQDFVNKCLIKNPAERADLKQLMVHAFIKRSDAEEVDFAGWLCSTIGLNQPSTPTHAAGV

SMILES	IC50
NC1=N/C(=C2/CCNC(=O)c3[nH]ccc32)C(=O)N1 [DEBROMOHYMENIALDISINE]	> 2500 nM
NC(=O)c1cc(Br)c(Br)[nH]1	> 2500 nM
O=C1CCNC(=O)c2[nH]ccc21 [ALDISIN]	> 2500 nM
Nc1ncc(/C=C/CNC(=O)c2cc(Br)c(Br)[nH]2)[nH]1 [OROIDIN]	> 2500 nM
Nc1nc(C2CCNC(=O)c3[nH]c(Br)c(Br)c32)c[nH]1 (stereo not drawn)	> 2500 nM

Molecular target: Serine/threonine-protein kinase RAF and Dual specificity mitogen-activated protein kinase kinase 1 (Raf/MEK) (Homo sapiens, UniProt P04049+Q02750)
Assay: Inhibition of kinase activity of Raf/MEK/ERK kinase cascade in ELISA
Format: protein assay

SMILES	IC50
NC1=N/C(=C2/CCNC(=O)c3[nH]ccc32)C(=O)N1 [DEBROMOHYMENIALDISINE]	881 nM
NC(=O)c1cc(Br)c(Br)[nH]1	> 2500 nM
O=C1CCNC(=O)c2[nH]ccc21 [ALDISIN]	> 2500 nM
Nc1ncc(/C=C/CNC(=O)c2cc(Br)c(Br)[nH]2)[nH]1 [OROIDIN]	> 2500 nM
Nc1nc(C2CCNC(=O)c3[nH]c(Br)c(Br)c32)c[nH]1 (stereo not drawn)	1288 nM
